Consider 20 compounds from ChEMBL document CHEMBL1156186, “Anti-AIDS agents 81. Design, synthesis, and structure-activity relationship study of betulinic acid and moronic acid derivatives as potent HIV maturation inhibitors” (J Med Chem, 2010).

Active and inactive are the calls of the source. The rule behind the calls is not given here.

Data set [1] relates to Human immunodeficiency virus 1. The data set is described as follows: Antiviral activity against HIV1 3B infected in human MT2 cells assessed as inhibition of viral replication at 0.8 to 100 ug/mL treated 1 day after infection measured on after 4 days postinfection by p24 antigen ELISA. The format is functional, organism-based. The method in brief: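 MT-2 cells at 3×10⁵ cells/mL were infected with HIV-1 IIIB (125 TCID₅₀) in the presence of serially diluted sample, and fresh medium was added on day 1 post-infection. Supernatants were harvested on day 4 for p24 antigen ELISA. EC₅₀ is the concentration giving 50% suppression of replication. Values are the average of at least two separate experiments.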

The test system of data set [2] is MT2. The data set is described as follows: Cytotoxicity against human MT2 cells by XTT assay. The format is cell-based. The method in brief:
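Toxicity was read by XTT on mock-infected MT-2 cells (3×10⁵ cells/mL), run as a duplicate set of the infection plates without virus, with medium added on day 1 and the assay ended on day 4. IC₅₀ is the concentration toxic to 50% of cells. Values are the average of at least two experiments.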

Data set [3] is described as follows: Therapeutic index, IC50 for human MT2 cells to EC50 for HIV1 3B. The format is cell-based. The note with it: read-out: Ratio IC50/EC50. The method in brief: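 TI is calculated as IC₅₀ (XTT, mock-infected MT-2) divided by EC₅₀ (p24 ELISA, HIV-1 IIIB-infected MT-2), both taken on day 4 post-infection from parallel plates. Values are the average of at least two experiments.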

Data set [4] relates to Human immunodeficiency virus 1. The experiment in a line: Antiviral activity against HIV1 3B infected in human MT2 cells assessed as inhibition of viral replication treated 1 day after infection measured on after 4 days postinfection by p24 antigen ELISA. The format is functional, organism-based. The note with it: Human immunodeficiency virus 1, 3B.
The subject of data set [5] is Human immunodeficiency virus 1. The data set is described as follows: Antiviral activity against wild type HIV1 NL4-3 infected in human HeLa cells assessed as inhibition of cell line-associated p25 to p24 conversion at 1 ug/mL after 2 days by Western blotting. The data set is classed as functional, organism-based. The method in brief:
(§1)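 HeLa cells were transfected with pNL4-3 proviral DNA and cultured with or without compound. Two days post-transfection, cells were metabolically labelled for 2 h with ³⁵S-Met/Cys. Cell lysates were prepared and virions were pelleted by ultracentrifugation. Both fractions were immunoprecipitated with HIV-Ig, and the p25 and p24 bands were examined by Western blotting.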
(A western blot detects proteins with antibodies after separation by electrophoresis.)

Data set [6] has as its system Human immunodeficiency virus 1. The data set is described as follows: Antiviral activity against HIV1 expressing […] L231M mutant infected in human HeLa cells assessed as inhibition of virion-associated p25 to p24 conversion at 1 ug/mL after 2 days by Western blotting. The format is functional, organism-based. The method in brief: (§2)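 HeLa cells transfected with pNL4-3 bearing the A1V or L231M mutation and cultured with or without test compound. Two days post-transfection, cells labeled 2 h with ³⁵S-Met/Cys. Cell lysates prepared; virions pelleted by ultracentrifugation. Cell and viral lysates immunoprecipitated with HIV-Ig, then Western blotted for p25 and p24.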

Data set [7] has as its system Human immunodeficiency virus 1. The data set is described as follows: Antiviral activity against wild type HIV1 NL4-3 infected in human HeLa cells assessed as inhibition of virion-associated p25 to p24 conversion at 1 ug/mL after 2 days by Western blotting. The format is functional, organism-based. The method in brief: as §1
In data set [8] the test system is Human immunodeficiency virus 1. The experiment in a line: Antiviral activity against HIV1 expressing CA-SP1 A1V mutant infected in human HeLa cells assessed as inhibition of virion-associated p25 to p24 conversion at 1 ug/mL after 2 days by Western blotting. The format is functional, organism-based. The method in brief: as §2
Data set [9] concerns Human immunodeficiency virus 1. The data set is described as follows: Antiviral activity against HIV1 expressing CA-SP1 A1V mutant infected in human HeLa cells assessed as inhibition of cell line-associated p25 to p24 conversion at 1 ug/mL after 2 days by Western blotting. The format is functional, organism-based. The method in brief: as §2
Data set [10] has as its system Human immunodeficiency virus 1. The data set is described as follows: Antiviral activity against HIV1 expressing […] L231M mutant infected in human HeLa cells assessed as inhibition of cell line-associated p25 to p24 conversion at 1 ug/mL after 2 days by Western blotting. The format is functional, organism-based. The method in brief: as §2
In data set [11] the test system is Human immunodeficiency virus 1. The data set is described as follows: Antiviral activity against HIV1 NL4-3 infected in human MT4 cells assessed as inhibition of viral replication treated 1 day after infection measured on after 4 days postinfection by p24 antigen ELISA. The data set is classed as functional, organism-based. The method in brief:
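MT-4 cells were infected with HIV-1 NL4-3 variants at an MOI of 0.01 in 96-well format with test sample. Culture supernatants were collected on day 4 post-infection for p24 antigen capture ELISA.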
In general terms: ELISA stands for enzyme-linked immunosorbent assay.

As usually defined, the IC50 is the concentration that inhibits the measured activity by half. For the compound `C=C(C)[C@@H]1CC[C@]2(C(=O)O)CC[C@]3(C)[C@H](CC[C@@H]4[C@@]5(C)CC[C@H](OC(=O)C6C7C=CC(C7)C6C(=O)O)C(C)(C)[C@@H]5CC[C@]43C)[C@@H]12` (some centres not stated), in data set [1], the inhibition result is “inactive”. The compound further gave an IC50 in [2] of 40.3 µM.
As usually defined, the EC50 is the concentration at which the effect is half-maximal. As to `C=C(C)[C@@H]1CC[C@]2(C(=O)O)CC[C@]3(C)[C@H](CC[C@@H]4[C@@]5(C)CC[C@H](OC(=O)[C@@H]6CCCC[C@H]6C(=O)O)C(C)(C)[C@@H]5CC[C@]43C)[C@@H]12`, the selectivity ratio in data set [3] came out at 2.4. Moreover, the EC50 in data set [4] is 17.3 µM. 40.9 µM corresponded to half-maximal inhibition in data set [2] (IC50).
As for `C=C(C)[C@@H]1CC[C@]2(C(=O)O)CC[C@]3(C)[C@H](CC[C@@H]4[C@@]5(C)CC[C@H](OC(=O)CC(C)(CC)C(=O)O)C(C)(C)[C@@H]5CC[C@]43C)[C@@H]12` (some centres not stated), in data set [3], the selectivity ratio is 60700. Further, the EC50 in [4] was 0.0006 µM. In [2], this compound had a half-maximal inhibitory concentration (IC50) of 36.4 µM.
The like results for `C=C(C)[C@@H]1CC[C@]2(C(=O)O)CC[C@]3(C)[C@H](CC[C@@H]4[C@@]5(C)CC[C@H](OC(=O)CC(C)(C)C(=O)O)C(C)(C)[C@@H]5CC[C@]43C)[C@@H]12` [BEVIRIMAT] were, in that order, 32900, 0.0013 µM and 42.8 µM.
As for `CCC(C)C(=O)O[C@H]1CC[C@]2(C)[C@H]3CC[C@@H]4C5=CC(C)(C)CC[C@]5(C(=O)O)CC[C@@]4(C)[C@]3(C)CC[C@H]2C1(C)C` (some centres not stated), the inhibition entry in data set [1] was “inactive”. This compound returned an IC50 in data set [2] of over 10 µM.
For `CCC(=O)O[C@H]1CC[C@]2(C)[C@H]3CC[C@@H]4C5=CC(C)(C)CC[C@]5(C(=O)O)CC[C@@]4(C)[C@]3(C)CC[C@H]2C1(C)C` the same measures were “inactive” and over 10 µM.
Regarding `CCCCC(=O)O[C@H]1CC[C@]2(C)[C@H]3CC[C@@H]4C5=CC(C)(C)CC[C@]5(C(=O)O)CC[C@@]4(C)[C@]3(C)CC[C@H]2C1(C)C`, in data set [1], the inhibition entry was “inactive”. The half-inhibitory concentration (IC50) in data set [2] was over 10 µM.
As for `C=C(C)[C@@H]1CC[C@]2(C(=O)O)CC[C@]3(C)[C@H](CC[C@@H]4[C@@]5(C)CC[C@H](OC(=O)CCC(C)(C)C(=O)O)C(C)(C)[C@@H]5CC[C@]43C)[C@@H]12`, the selectivity ratio in data set [3] came to 870. Further, the EC50 in data set [4] is 0.048 µM. The compound further had an IC50 in [2] of 41.8 µM.
For `CC1(C)C=C2[C@H]3CC[C@@H]4[C@@]5(C)CC[C@H](OC(=O)C6CCCC6)C(C)(C)[C@@H]5CC[C@@]4(C)[C@]3(C)CC[C@@]2(C(=O)O)CC1`, the inhibition entry in data set [1] is “inactive”. The IC50 in data set [2] is over 10 µM.
With `C=C(C)[C@@H]1CC[C@]2(C(=O)O)CC[C@]3(C)[C@H](CC[C@@H]4[C@@]5(C)CC[C@H](OC(=O)[C@@H]6CCC[C@H]6C(=O)O)C(C)(C)[C@@H]5CC[C@]43C)[C@@H]12`, the selectivity ratio in data set [3] was determined as 19. The EC50 in data set [4] was determined as 2.2 µM. In data set [2], this compound gave an IC50 of 41.9 µM.
As for `CC(C)CC(=O)O[C@H]1CC[C@]2(C)[C@H]3CC[C@@H]4C5=CC(C)(C)CC[C@]5(C(=O)O)CC[C@@]4(C)[C@]3(C)CC[C@H]2C1(C)C`, the inhibition result in data set [1] is “inactive”. For the same compound, in data set [2], the IC50 is over 10 µM.
As to `C=C(C)[C@@H]1CC[C@]2(C(=O)O)CC[C@]3(C)[C@H](CC[C@@H]4[C@@]5(C)CC[C@H](OC(=O)C[C@H](C)C(=O)O)C(C)(C)[C@@H]5CC[C@]43C)[C@@H]12`, the result in data set [5], in data set [6], in [7], in [8], in data set [9] and in data set [10] was Active. In data set [3], the selectivity ratio worked out at 3770. For the same compound, the EC50 in data set [4] worked out at 0.0087 µM.
On to `CC(C)C(=O)O[C@H]1CC[C@]2(C)[C@H]3CC[C@@H]4C5=CC(C)(C)CC[C@]5(C(=O)O)CC[C@@]4(C)[C@]3(C)CC[C@H]2C1(C)C`, for which the inhibition result in data set [1] is “inactive”. The compound further returned an IC50 in data set [2] of over 10 µM.
Turning to `C=C(C)[C@@H]1CC[C@]2(C(=O)O)CC[C@]3(C)[C@H](CC[C@@H]4[C@@]5(C)CC[C@H](OC(=O)C6CC=CCC6C(=O)O)C(C)(C)[C@@H]5CC[C@]43C)[C@@H]12` (some centres not stated), in data set [1], the inhibition result was “inactive”. Further, in data set [2], the IC50 was determined as 41.1 µM.
Regarding `CC1(C)C=C2[C@H]3CC[C@@H]4[C@@]5(C)CC[C@H](OC(=O)C(C)(C)C)C(C)(C)[C@@H]5CC[C@@]4(C)[C@]3(C)CC[C@@]2(C(=O)O)CC1`, in data set [1], the inhibition result was “inactive”. Moreover, the IC50 in data set [2] is over 10 µM.
For `CC1(C)C=C2[C@H]3CC[C@@H]4[C@@]5(C)CC[C@H](OC(=O)C6CCC6)C(C)(C)[C@@H]5CC[C@@]4(C)[C@]3(C)CC[C@@]2(C(=O)O)CC1` the same measures were “inactive” and over 10 µM.
For the compound `C=C(C)[C@@H]1CC[C@]2(C(=O)O)CC[C@]3(C)[C@H](CC[C@@H]4[C@@]5(C)CC[C@H](OC(=O)C[C@@H](C)C(=O)O)C(C)(C)[C@@H]5CC[C@]43C)[C@@H]12`, in [3], the selectivity ratio amounted to 365. Besides, the EC50 in [4] stood at 0.12 µM. Further, the IC50 in data set [2] was found to be 43.8 µM.
Regarding `CCCC(=O)O[C@H]1CC[C@]2(C)[C@H]3CC[C@@H]4C5=CC(C)(C)CC[C@]5(C(=O)O)CC[C@@]4(C)[C@]3(C)CC[C@H]2C1(C)C`, in data set [1], the inhibition entry is “inactive”. The compound also displayed an IC50 in data set [2] of over 10 µM.
With `C=C(C)[C@@H]1CC[C@]2(C(=O)O)CC[C@]3(C)[C@H](CC[C@@H]4[C@@]5(C)CC[C@H](OC(=O)/C=C(/C)C(=O)O)C(C)(C)[C@@H]5CC[C@]43C)[C@@H]12`, the selectivity ratio in data set [3] is 236. The EC50 in data set [4] worked out at 0.18 µM. The IC50 in data set [2] came out at 42.5 µM.
As to `C=C(C)[C@@H]1CC[C@]2(C(=O)O)CC[C@]3(C)[C@H](CC[C@@H]4[C@@]5(C)CC[C@H](OC(=O)C[C@@](C)(CC)C(=O)O)C(C)(C)[C@@H]5CC[C@]43C)[C@@H]12`, the inhibition entry in [11] is “inactive”.
